The nature of series [1]: folding enthalpy; higher = less favourable; fluorescence melt of hairpins on a sequencing array, two-state fit. Conditions: sodium 0.088 M. The method, boiled down: (§1)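 Library hairpins on a sequenced MiSeq flow cell carried annealed Cy3 and quencher oligos, and their Cy3 fluorescence was imaged in 50 mM Na-HEPES pH 8.0 with 25 mM NaCl, in 2.5 °C steps up to 60 °C. Signals were normalised to Cy3 before quenching and to control constructs. Melting temperature and folding enthalpy were obtained from bootstrapped two-state fits, combined by inverse-variance weighting across four replicates, and the fitted temperatures were then raised by 9.35 °C to match UV melts.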

Series [2] is described as follows: melting temperature; fluorescence melt of hairpins on a sequencing array, two-state fit, raised by 9.35 °C to match UV melts. Conditions: sodium 0.088 M. The method in brief: as §1

Turning to GGGGCCGAAAGGCCACCC ((((((....)))..))), the folding enthalpy in series [1] was -10.1 kcal/mol. Further, in series [2], the Tm came to 60 °C.

With GGTAGTGAAAACTACC ((((((....)))))), the folding enthalpy in series [1] was -33.4 kcal/mol. Also, the Tm in series [2] turned out to be 58.5 °C.

With GGTACGTCGAAAGACACC (((..(((....)))))), in series [1], the folding enthalpy was -9.89 kcal/mol. Also, the Tm in series [2] amounted to 33.3 °C.

Take GTACAAGGAAACCTGTAC (((((.(....).))))): the folding enthalpy in series [1] was -26.1 kcal/mol. In addition, the Tm in series [2] was 38.2 °C.

Regarding GAGGCAGGAAACTACCTC ((((.((....)).)))), the folding enthalpy in series [1] is -26.9 kcal/mol. Also, the Tm in series [2] amounted to 40.3 °C.

With GGATCGGGAAACCGACCC ((.((((....)))).)), the folding enthalpy in series [1] is -31.8 kcal/mol. In addition, the Tm in series [2] is 47.7 °C.

Consider GCACTCGAAAGAGCCTGC ((((((....)))..))), for which the folding enthalpy in series [1] is -12.9 kcal/mol. The Tm in series [2] was found to be 27.8 °C.

As to GTGCTTACGAAAGTACAC (((..(((....)))))), the folding enthalpy in series [1] was -9.43 kcal/mol. Besides, the Tm in series [2] came out at 34 °C.

Consider GCATACTCGAAAGAGTGC (((..(((....)))))), for which the folding enthalpy in series [1] was -16.8 kcal/mol. Moreover, the Tm in series [2] is 39 °C.

As for GCGTTAACGAAAGTTCGC (((..(((....)))))), the folding enthalpy in series [1] is -29.4 kcal/mol. Moreover, the Tm in series [2] amounted to 46.8 °C.

As to GCAGGCGGAAACGTCTGC ((((.((....)).)))), the folding enthalpy in series [1] was -35.3 kcal/mol. Also, the Tm in series [2] came to 63.1 °C.

With GCAATCGAAAGATTCTGC ((((((....)))..))), in series [1], the folding enthalpy is -16 kcal/mol. The Tm in series [2] worked out at 33.7 °C.

Take TGCTCGAAAGAGCA (((((....))))): the folding enthalpy in series [1] is -17.9 kcal/mol. Moreover, the Tm in series [2] came out at 67.7 °C.

For GCTAGGCGAAAGCCTTGC ((.((((....)))).)), the folding enthalpy in series [1] is -21.1 kcal/mol. In addition, the Tm in series [2] came out at 61.8 °C.

For the sequence GCAATGTCGAAAGACTGC (((..(((....)))))), the folding enthalpy in series [1] was -20.3 kcal/mol. Also, the Tm in series [2] is 44.9 °C.

With GCTAAATCGAAAGATAGC (((..(((....)))))), the folding enthalpy in series [1] is -18.4 kcal/mol. In addition, in series [2], the Tm is 33.9 °C.

As to GCGCCCGAAAGGGTTCGC ((((((....)))..))), the folding enthalpy in series [1] is -17.7 kcal/mol. Further, the Tm in series [2] stood at 54.6 °C.

Regarding GGCACCCGAAAGGGCGCC (((.(((....))).))), the folding enthalpy in series [1] was -31.7 kcal/mol. Also, the Tm in series [2] worked out at 69 °C.

For the sequence GGTGCGGGAAACCGCGTC (..((((....))))..), in series [1], the folding enthalpy is -11.5 kcal/mol. The Tm in series [2] was found to be 44.1 °C.

As for GATCGACCGCTCGATC ((((((....)))))), the folding enthalpy in series [1] is -45.2 kcal/mol. Moreover, in series [2], the Tm turned out to be 51.7 °C.

GCACACCGAAAGGTATGC (((.(((....))).))): in series [1], the folding enthalpy is -32.8 kcal/mol. Also, the Tm in series [2] turned out to be 50.8 °C.

For the sequence GATCATAGCATGATC ((((((...)))))), in series [1], the folding enthalpy is -37 kcal/mol. Further, the Tm in series [2] is 49.9 °C.

Turning to GATCGTTAGGACGATC ((((((....)))))), in series [1], the folding enthalpy is -37.9 kcal/mol. Also, the Tm in series [2] came out at 55.2 °C.

On to GGACCCGAAAGGGGATCC ((((((....)))..))), for which the folding enthalpy in series [1] was -14.8 kcal/mol. In addition, the Tm in series [2] turned out to be 51.4 °C.

Turning to GATCTATCAGTAGATC ((((((....)))))), the folding enthalpy in series [1] is -32.5 kcal/mol. In series [2], the Tm was determined as 40.4 °C.

On to GTAGAGGGAAACCTCTGC (.(((((....))))).), for which the folding enthalpy in series [1] was -23.1 kcal/mol. In addition, the Tm in series [2] was found to be 45.9 °C.

As to GCTGTCCGAAAGGAAGC (((.(((....)))))), the folding enthalpy in series [1] is -23.9 kcal/mol. The Tm in series [2] was found to be 49.1 °C.

On to GCGTTTAAACGC ((((....)))), for which the folding enthalpy in series [1] is -29.4 kcal/mol. The Tm in series [2] is 54.7 °C.

Take GATCATCTTCATGATC ((((((....)))))): the folding enthalpy in series [1] was -37.2 kcal/mol. Further, the Tm in series [2] is 47.3 °C.

In the case of GTTAGTCGAAAGACGAAC (((.(((....))).))), in series [1], the folding enthalpy was -25.6 kcal/mol. For the same sequence, in series [2], the Tm worked out at 49 °C.

As to GCACAGCGAAAGCCGTGC ((((.((....)).)))), the folding enthalpy in series [1] is -24.4 kcal/mol. Further, the Tm in series [2] was 65.6 °C.

On to GGGTTTCGAAAGAAGCCC (((.(((....))).))), for which the folding enthalpy in series [1] was -44.4 kcal/mol. Also, the Tm in series [2] worked out at 57.1 °C.

On to GCCCCTCGAAAGAGAGGC (((.(((....))).))), for which the folding enthalpy in series [1] is -31.4 kcal/mol. Moreover, in series [2], the Tm was found to be 52.8 °C.

With GATCTCCGAAAGGATATC (((.(((....))).))), the folding enthalpy in series [1] was -31.9 kcal/mol. In addition, the Tm in series [2] worked out at 39.3 °C.

Take GATCGACACTTCGATC ((((((....)))))): the folding enthalpy in series [1] is -48.6 kcal/mol. Further, the Tm in series [2] was found to be 53.4 °C.

Regarding GTTCCCGAAAGGGAAAC ((((((....))).))), in series [1], the folding enthalpy was -12.6 kcal/mol. For the same sequence, the Tm in series [2] was 49.6 °C.

Regarding GACATCCGAAAGGAGTC (((.(((....)))))), the folding enthalpy in series [1] was -21.2 kcal/mol. In addition, in series [2], the Tm was determined as 45.4 °C.

The record behind these values is the array DNA melting data of Ke et al. (doi:10.1101/2024.01.08.574731).
